Test results: PMC2975716 (Journal of Lipid Research, 2010)
Numbering of substitutions follows the chain as printed. Like-named read-outs stand apart in the source and are kept apart here. Marks after values point to notes of the source that are not given here.

Experiments:
CETP [1] = target: T1, CETP (Homo sapiens, UniProt P11597); assay type: binding; conditions: 25 µM unlabeled compound, […] label
T1 sequence (P11597 18-493): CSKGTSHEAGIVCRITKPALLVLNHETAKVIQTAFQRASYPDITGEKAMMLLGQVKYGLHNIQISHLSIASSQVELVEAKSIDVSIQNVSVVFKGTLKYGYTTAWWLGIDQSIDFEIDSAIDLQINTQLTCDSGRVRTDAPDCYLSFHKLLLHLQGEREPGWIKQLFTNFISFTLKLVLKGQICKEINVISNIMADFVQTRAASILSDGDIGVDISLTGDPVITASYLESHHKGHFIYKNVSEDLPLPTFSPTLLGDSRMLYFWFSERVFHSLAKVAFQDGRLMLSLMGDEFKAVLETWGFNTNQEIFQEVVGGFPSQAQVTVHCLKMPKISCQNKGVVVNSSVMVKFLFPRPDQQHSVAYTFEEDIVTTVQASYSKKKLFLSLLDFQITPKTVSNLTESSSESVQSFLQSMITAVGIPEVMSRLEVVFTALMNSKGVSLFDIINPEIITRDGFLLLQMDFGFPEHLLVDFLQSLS

CETP [2] = target: T1, CETP; assay type: binding; conditions: 25 µM unlabeled compound, coincubation
[3] = cited from earlier work
Golden Syrian hamsters = test: In vivo macrophage-to-feces RCT study; set-up: species or system Golden Syrian hamster; conditions: dalcetrapib 100 mg/kg BID, torcetrapib 30 mg/kg QD, anacetrapib 30 mg/kg QD; for [3H]HDL / [3H]plasma: Day 3 after labeled macrophage injection; for [3H]HDL / [3H]plasma / Fecal [3H]total sterols / Fecal total radioactivity: mean ± SD; for Change in liver radioactivity compared with vehicle: day 10, data not shown; for Fecal [3H]total sterols: sum of [3H]neutral sterols and [3H]bile acids; for Fecal [3H]total sterols / Fecal total radioactivity: day 0-10; for Fecal total radioactivity: whole fecal homogenates
CETP [4] = target: T1, CETP; test: Transfer of CE from HDL to LDL, scintillation proximity assay; assay type: biochemical
C13S CETP = target: T2, C13S CETP (Homo sapiens, UniProt P11597, C30S); test: Transfer of CE from HDL to LDL, scintillation proximity assay, C13S mutant; assay type: biochemical
T2 sequence (P11597 18-493 C30S): T1 sequence (P11597 18-493) with C13S

[5] = assay type: in vivo, human; conditions: healthy volunteers, single oral dose 600 mg dalcetrapib
JHC-1 = test: Binding to antibody JHC-1
[6] = test system: CETP-induced pre-β-HDL formation; test: Quantification of pre-β-HDL by ELISA in incubated human plasma; assay type: biochemical; conditions: endogenous CETP only, 21 h at 37°C
In short: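 Human plasma with endogenous CETP at 1.25 μg/ml, no rhCETP added, incubated 21 h at 37°C with or without test compound (0.1, 1, 3, 10 µM). Pre-β-HDL quantified by a pre-β1-selective ELISA. Dose effects assessed by ANCOVA with nested factor.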

PLTP [7] = target: T3, PLTP (Homo sapiens, UniProt P55058); test: PLTP activity; assay type: biochemical; conditions: concentrations up to 30 µM; data not shown
CETP [8] = target: T1, CETP; test: CETP ELISA with different capture antibodies, in vitro addition to human plasma; conditions: 0.01-10 µM
In short: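 Test compound dilution series (0.01–10 µM) made in this plasma, held 3 h at 37°C, then assayed by JHC-1-capture/6/6-HRP and 6/2-capture/6/17-HRP ELISAs. Duplicates per donor (n = 14); mean with SD.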

CETP [9] = target: T1, CETP; test: CETP ELISA on plasma of healthy subjects after single oral 600 mg dalcetrapib; assay type: in vivo; conditions: 22 healthy volunteers
PLTP [10] = target: T3, PLTP; conditions: concentrations up to 30 µM; cited from earlier work
CETP [11] = target: T1, CETP; test: SPR; assay type: binding; conditions: 5 µM, 60 s, before and after dalcetrapib-thiol injections
[12] = read-out: IC50 for transfer of CE from HDL to LDL by rhCETP, mean ± SEM, CETP 0.5 µg/ml, 3 h at 37°C
[13] = read-out: IC50 for transfer of CE from HDL to LDL by C13S CETP mutant, mean ± SEM, CETP 0.5 µg/ml, 3 h at 37°C
[14] = human plasma of seven donors, 3 h at 37°C

T3 sequence (P55058 18-493, species assumed): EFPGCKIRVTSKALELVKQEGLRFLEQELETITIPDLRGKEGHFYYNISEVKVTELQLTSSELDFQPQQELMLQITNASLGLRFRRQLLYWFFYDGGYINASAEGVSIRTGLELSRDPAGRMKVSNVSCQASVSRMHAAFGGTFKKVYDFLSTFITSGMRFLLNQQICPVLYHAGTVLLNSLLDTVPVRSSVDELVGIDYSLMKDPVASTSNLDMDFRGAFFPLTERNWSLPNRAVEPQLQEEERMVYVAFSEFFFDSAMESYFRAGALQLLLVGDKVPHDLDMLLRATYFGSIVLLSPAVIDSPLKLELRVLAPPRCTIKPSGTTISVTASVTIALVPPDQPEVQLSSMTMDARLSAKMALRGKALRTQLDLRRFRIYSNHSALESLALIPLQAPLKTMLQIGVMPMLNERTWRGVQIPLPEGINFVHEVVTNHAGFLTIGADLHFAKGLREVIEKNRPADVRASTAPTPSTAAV

COc1cc(F)c(C(C)C)cc1-c1ccc(C(F)(F)F)cc1CN1C(=O)O[C@H](c2cc(C(F)(F)F)cc(C(F)(F)F)c2)[C@@H]1C [anacetrapib]
Displacement of [14C]dalcetrapib-thiol bound to rhCETP (CETP [1]; with 5 mM TCEP): neither torcetrapib nor anacetrapib affected | Decrease in amount of [14C]torcetrapib bound to immobilized rhCETP (CETP [2]): 60% | Raise of plasma HDL-C in humans [3]: up to 130% | [3H]HDL (Golden Syrian hamsters): 0.34 ± 0.07^c kBq/ml | [3H]plasma (Golden Syrian hamsters): 0.79 ± 0.11 kBq/ml | Change in liver radioactivity compared with vehicle (Golden Syrian hamsters): −9.2% | Fecal [3H]total sterols (Golden Syrian hamsters): 9.7 ± 0.9 % of injected | Fecal total radioactivity (Golden Syrian hamsters): 13.2 ± 1.5 % of injected

CCC(CC)CC1(C(=O)Nc2ccccc2SSc2ccccc2NC(=O)C2(CC(CC)CC)CCCCC2)CCCCC1 [dalcetrapib-disulfide]
IC50 (CETP [4]; [12]): 35.2 ± 2.8 nM | IC50 (C13S CETP; [13]): > 100000 nM | Effect on binding of [14C]torcetrapib to immobilized rhCETP (CETP [2]): unaffected

CCC(CC)CC1(C(=O)Nc2ccccc2S)CCCCC1 [dalcetrapib-thiol]
IC50 (CETP [4]; [12]): 23.7 ± 1.9 nM | Maximum plasma dalcetrapib-thiol level [5]: 628.7 ng/mL | Time of maximum plasma dalcetrapib-thiol level [5]: 4 h | t1/2 ([5]; mean ± SD): 25.5 ± 3.9 h | IC50 (C13S CETP; [13]): > 100000 nM | Binding to JHC-1 (JHC-1): did not bind | Displacement of [14C]dalcetrapib-thiol bound to rhCETP (CETP [1]; absence of TCEP, data not shown): not observed | Displacement of [14C]dalcetrapib-thiol bound to rhCETP (CETP [1]; with 5 mM TCEP): did occur when TCEP was present | Effect on binding of [14C]torcetrapib to immobilized rhCETP (CETP [2]): only marginally decreased

CCC(CC)CC1(C(=O)Nc2ccccc2SC(=O)C(C)C)CCCCC1 [dalcetrapib]
Increase in pre-β-HDL ([6]; 1 µM, NS): 4% | Increase in pre-β-HDL ([6]; 3 µM, P < 0.05): 13% | Increase in pre-β-HDL ([6]; 10 µM, P < 0.01): 16% | IC50 (CETP [4]): 205 ± 96.3 nM | Effect on PLTP activity (PLTP [7]): neither inhibit nor increase PLTP activity | IC50 (C13S CETP): > 100000 nM | Concentration at which maximum decrease in JHC-1 epitope detection is reached (CETP [8]; human plasma in vitro): 0.5 µM | Concentration from which CETP detection by JHC-1 is decreased (CETP [8]; human plasma in vitro): ≥ 0.1 µM | Change in CETP epitope detection, ELISA with capture antibody 6/2 (CETP [8]; [14]): no change in epitope detection | Displacement of [14C]dalcetrapib-thiol bound to rhCETP (CETP [1]; with 5 mM TCEP): displaced | Change in CETP detection with 6/2 as capture antibody (CETP [9]): no change was detected | Decrease in CETP detection by the JHC-1-based ELISA (CETP [9]; P < 0.001): 30% | Effect on binding of [14C]torcetrapib to immobilized rhCETP (CETP [2]): unaffected | Raise of HDL-C in humans ([3]; dose of 600 mg): up to 36% | [3H]HDL (Golden Syrian hamsters): 0.28 ± 0.04^c kBq/ml | [3H]plasma (Golden Syrian hamsters): 0.74 ± 0.05 kBq/ml | Change in liver radioactivity compared with vehicle (Golden Syrian hamsters): −42.2% | Fecal [3H]total sterols (Golden Syrian hamsters): 12.5 ± 0.5^b % of injected | Fecal total radioactivity (Golden Syrian hamsters): 17.5 ± 0.5^c % of injected

CCOC(=O)N1c2ccc(C(F)(F)F)cc2[C@@H](N(Cc2cc(C(F)(F)F)cc(C(F)(F)F)c2)C(=O)OC)C[C@H]1CC [torcetrapib]
Effect on PLTP activity (PLTP [10]): neither inhibit nor increase PLTP activity | Change in CETP epitope detection, ELISA with capture antibody 6/2 (CETP [8]; [14]): no change in epitope detection | Change in CETP epitope detection, ELISA with capture antibody JHC-1 (CETP [8]; [14]): did not change epitope detection | Displacement of [14C]dalcetrapib-thiol bound to rhCETP (CETP [1]; with 5 mM TCEP): neither torcetrapib nor anacetrapib affected | Decrease in amount of [14C]torcetrapib bound to immobilized rhCETP (CETP [2]): 82% | Binding to rhCETP following saturation of the dalcetrapib binding site (SPR) (CETP [11]): remained unchanged | Fecal sterol excretion in clinical studies [3]: not associated with an increase in fecal sterol excretion | [3H]HDL (Golden Syrian hamsters): 0.32 ± 0.07^c kBq/ml | [3H]plasma (Golden Syrian hamsters): 0.77 ± 0.11 kBq/ml | Change in liver radioactivity compared with vehicle (Golden Syrian hamsters): −28.1% | Fecal [3H]total sterols (Golden Syrian hamsters): 11.5 ± 0.5^b % of injected | Fecal total radioactivity (Golden Syrian hamsters): 16.5 ± 0.5^c % of injected
